TRPC4 block – blocks the mouse TRPC4 cation channel. Q9QUQ5. HEK293 TRPC4beta/mu-opioid, DAMGO-evoked Fluo4 calcium flux; stronger effect = lower value. B-score at 10 µM. 0.39% of 300,000 active. AID 2247;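 active means B-score over 3 SD under the library average, no early fluorescence shift, positive overall ratio signal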
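Test system – stable TRPC4beta/mu-opioid receptor HEK293 cells · Probe or stimulus – DAMGO, a submaximal dose followed by a maximal one · Dosing – one concentration per compound · Signal – Fluo4 calcium fluorescence by kinetic imaging, 5 s 1 Hz baseline · Evaluation – per-well B score of integrated baseline-normalized Fluo4 ratio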
TRPC4 act – activators of mouse TRPC4 channel | Q9QUQ5 | HEK293 TRPC4beta/mu-opioid, Fluo4 calcium fluorescence; stronger effect = higher value | B-score at 10 µM | 0.49% of 310,000 active;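 active means B-score above 5 SD of library B-scores, and initial fluorescence ratio not above library mean plus 5 SD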;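 further: positive B-score marks a calcium rise read as TRPC4 activation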
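Material: TRPC4beta and mu-opioid receptor HEK293 stable cells | Incubation: 45 min room-temperature Fluo4 loading, 110 s read | Detection: Kinetic Fluo4 calcium fluorescence | Measure: Integrated baseline-normalised fluorescence ratio, converted to per-well B score | Benchmarks: Low control buffer alone, high control maximal DAMGO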
TRPC4 potent – TRPC4 (mouse) allosteric potentiation | Q9QUQ5 | HEK293 TRPC4beta/mu-opioid, DAMGO EC20, Fluo-4 Ca2+ flux; stronger effect = higher value | B-score at 10 µM | 0.42% of 310,000 active | AID 2227;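 active means B-score of calcium response area above 5 SD of library B-scores, with initial fluorescence ratio within 5 SD of library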;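 further: B-score of integrated fluorescence ratio over time as area under calcium response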
TRPC6 act – activators of mouse TRPC6 channel. 0.13% of 310,000 active. HEK293-TRPC6 membrane potential dye fluorescence; stronger effect = higher value. Q61143. AID 2550. B-score at 10 µM;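 active means B-score of the integrated fluorescence ratio above library mean plus 3 SD, and starting fluorescence ratio within library mean plus 5 SD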;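 further: higher score means more depolarization so channel activation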
Kir21 block – Kir2.1 (mouse) channel inhibition; P35561; HEK293-Kir2.1, FluxOR thallium flux fluorescence; stronger effect = lower value; B-score at 10 µM; 0.85% of 310,000 active;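 active means fluorescence ratio B-score at or below minus 3 SD of library scores, with starting-brightness B-score within 2 SD, cut at about -4.2 in these data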;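 further: channel flux triggered by added potassium and thallium sulfate stimulus; B-score of peak minus minimum fluorescence over baseline after thallium stimulus; more negative B-score means stronger Kir2.1 block with less thallium influx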
TRPC6 inhibitor – mouse TRPC6 channel inhibition | Q61143 | 1.1% of 310,000 active | HEK293-TRPC6, membrane potential dye, ACh-evoked depolarization; stronger effect = lower value | B-score at 10 µM;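 active means B-score under library mean minus 3 SD, initial fluorescence not abnormally high, positive integrated signal ratio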;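 further: B-score derived from integrated fluorescence ratio over the kinetic read; more negative B-score means stronger inhibition of depolarization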
* hit, by the source's call; i = inactive. Sampled rows, rich in hits. Any-hit rate of the full collection: about 3%.

SMILES | TRPC4 block | TRPC4 act | TRPC4 potent | TRPC6 act | Kir21 block | TRPC6 inhibitor
Cc1ccc(/C=N/n2c(C3CCCCC3)n[nH]c2=S)cc1 | i | i | i | i | 2.1 | i
CCOc1cccc(CNCCO)c1OCc1ccc(Cl)cc1 | -7* | i | i | i | -3.8 | i
COc1cc(CNc2nnnn2C)cc(OC)c1OC | i | i | i | i | 0.2 | i
COc1ccc(C(=O)c2coc3ccc(O)c(CN4CCOCC4)c23)cc1 | i | i | i | i | -4.7* | i
COc1ccc(-n2c(SCC(=O)Nc3ccccc3C)nc(O)c(Cc3ccccc3)c2=O)cc1 | i | i | i | i | 1.4 | i
O=C(Nc1cccc(/C=C/c2ccccn2)c1)c1ccc(-n2cncn2)c([N+](=O)[O-])c1 | i | i | i | i | 1.4 | i
CCOC(=O)C1CCN(Cc2nc3ccc([N+](=O)[O-])cc3c(=O)n2-c2ccc(OC)cc2OC)CC1 | i | 59* | i | i | -2.1 | i
COc1ccc(Cn2nnnc2C(c2cc3cccc(C)c3[nH]c2=O)N2CCN(C)CC2)cc1 (stereo unspecified) | i | 98* | i | i | -0.04 | i
C=CCNC(=S)N1CCN(C2CCCCC2)CC1 | i | i | 32* | i | 0.4 | i
CC(=O)Nc1ccc(OC(=O)N2CCCC2)cc1 | i | i | i | i | -0.17 | i
Cc1cc(=O)oc2cc(NC(=S)NCc3ccccn3)ccc12 | -6* | i | i | i | -0.76 | i
Cc1cc(C)c(S(=O)(=O)Nc2cc(C)on2)c(C)c1 | i | i | i | i | -0.93 | i
S=C(NCCc1c[nH]c2ccccc12)NC1CCCC1 | i | i | i | i | -2.4 | i
COc1ccc(Nc2cc(C)c3ccc(O)cc3n2)cc1 | i | i | i | i | -4.7* | i
O=S(=O)(c1ccccc1)N1CCN=C1SCc1cccnc1 | i | i | i | i | -4.2* | i
O=C(N/N=C\C=C\c1ccc2c(c1)OCO2)C1COc2cc3ccccc3cc2O1 (stereo unspecified) | i | i | 12* | i | 1.8 | i
COc1ccccc1OCCCCN1CCN(C(c2ccccc2)c2ccccc2)CC1 | i | i | i | i | -1.6 | i
COc1ccccc1CCC(=O)Nc1cccc(S(=O)(=O)N2CCCC2)c1 | i | i | i | i | 1.1 | i
COc1ccc(CC2(C)OC(c3ccccc3)=NN2C(C)=O)cc1 (stereo unspecified) | i | i | i | i | -6.3* | i
O=C(/C=C/c1cccc(Br)c1)NC1CCN(Cc2ccccc2)CC1 | i | i | i | i | -5.8* | i
COc1ccccc1NC1=Nc2cccc3cccc1c23 | i | i | i | i | -0.05 | i
Cn1nc(-c2ccc(C(=O)NCCO)cc2)c2ccccc2c1=O | i | i | i | i | 0.91 | i
Cc1ccc(S(=O)(=O)N2CCN(C(=O)c3cccs3)CC2)c(C)c1 | i | i | 11* | i | 0.39 | i
CCOC(=O)c1c(CSc2ccsc2)n(C)c2cc(Br)c(O)c(CN(C)C)c12 | i | i | i | i | -7.1* | i
CN(Cc1ccccc1)Cc1nc2c(c(=O)n(C)c(=O)n2C)n1CCCc1ccccc1 | i | i | 37* | i | -2.7 | i
SMILES | TRPC4 block | TRPC4 act | TRPC4 potent | TRPC6 act | Kir21 block | TRPC6 inhibitor
Cn1c(=O)[nH]c(=O)c2c1nc1n2CC(O)CN1c1ccccc1 (stereo unspecified) | i | i | i | i | -2.9 | i
CCOc1ccc(N(CC(=O)NCCSCc2ccc(Cl)cc2)S(C)(=O)=O)cc1 | i | i | i | i | 1.9 | i
COc1cc(/C=N/O)cc(Br)c1OCc1ccc(Cl)cc1 | i | i | i | i | 0.68 | i
Cc1ccc2sc(N(CCCN(C)C)C(=O)c3ccc(S(=O)(=O)N4CCc5ccccc5C4)cc3)nc2c1C | i | i | i | i | 1.8 | i
CN(C)c1ccc(NC(=S)N2CCN(c3ncc(C(F)(F)F)cc3Cl)CC2)cc1 | i | 127* | i | i | 0.18 | i
CCC(C)(C)C1CCc2nc3ccccc3c(C(=O)OC(C)C(=O)Nc3c(C)n(C)n(-c4ccccc4)c3=O)c2C1 (stereo unspecified) | i | i | i | i | 0.61 | i
CC(C)Cc1ccc(C(C)C(=O)Nc2cccnc2)cc1 (stereo unspecified) | i | 45* | i | i | 2.9 | i
Cc1ccc(NCC(=O)Nc2cccc(S(=O)(=O)N(C)C)c2)c(Cl)c1 | i | i | i | i | 0.81 | i
CCOc1ccc(Cc2n[nH]c(=S)n2Cc2ccccc2)cc1 | i | i | i | i | -0.37 | i
OCCNCCO | i | i | i | i | 0.51 | i
COc1ccc(-n2ncc3c2CC(C)(C)CC3NC(=O)c2cn[nH]c2)cc1 (stereo unspecified) | i | i | i | i | -0.17 | i
CCOC(=O)C1CCN(C(c2cc3c(C)ccc(C)c3[nH]c2=O)c2nnnn2C2CCCCC2)CC1 (stereo unspecified) | i | i | i | i | -0.69 | i
Cc1cccc(OCC(O)Cn2c(=N)n(CCN3CCCCC3)c3ccccc32)c1 (stereo unspecified) | i | i | i | i | -4.2* | i
NC(=O)C1CCCN(CC(O)COCc2ccc(Cl)cc2)C1 (stereo unspecified) | i | 189* | i | i | 0.02 | i
Cn1cnc([N+](=O)[O-])c1S(=O)(=O)c1ccc(Cl)cc1 | i | i | i | i | -6.8* | i
CCC(Cc1ccccc1)NC(=O)CCc1ccccc1 (stereo unspecified) | i | i | i | i | -5.1* | i
CCOc1ccccc1CN1CCC(n2nccc2NC(=O)CCc2ccccc2)CC1 | -7* | i | i | i | -1.5 | i
Cc1ccc(C(OCC(O)CNCc2ccc(F)cc2)c2ccccc2)cc1 (stereo unspecified) | i | i | i | i | -12* | i
C=CCc1cc(OC)ccc1OCCOCCN1CCc2ccccc2C1 | i | i | i | i | -12* | i
O=C(Nc1nnc2n1CCS2)c1ccc(Br)o1 | i | i | 68* | i | 0.99 | i

Source: PubChem BioAssay (Johns Hopkins Ion Channel Center)
